Assay outcomes deposited in PubChem by several laboratories.
PfM18AAP inh: blocks P. falciparum M18 aspartyl aminopeptidase | recombinant PfM18AAP, H-Glu-NHMec fluorogenic cleavage | inhibition, % at 7.35 µM | 1.2% of 290,000 active;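 active = inhibition above the campaign mean inhibition over all tested compounds plus 3 SD, cut at about 28% in these data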
HCV core dimer: blocks dimerization of HCV core protein | inhibition, % at 5 µM | TR-FRET GST/Flag-core106 dimerization, 1536-well | 0.33% of 300,000 active | AID 1899;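 active = inhibition above the mean of all tested compounds plus 3 SD, set per screening campaign, cut at about 45% in these data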
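Assay system: GST-tagged and Flag-tagged HCV core protein residues 1-106 / Times: compound-protein-antibody incubation 4 h at 22.5 °C / Signal: time-resolved FRET, ex 340 nm, em 617 and 671 nm / Evaluation: % inhibition based on acceptor/donor emission ratio / Benchmarks: wells lacking GST-core106 and wells with excess unlabelled core106 / Repeats: singlicate, one well per compound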
ALR H2O2 inh: inhibitors of human sulfhydryl oxidase ALR. P55789. purified ALR, DTT oxidation, H2O2 HRP-luminol luminescence. inhibition, % (concentration not given with the values). 3.8% of 290,000 active;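 active = mean replicate inhibition above about 79%, with every replicate also reaching it, limit read from the data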
Target sequence (P55789 whole entry, looked up): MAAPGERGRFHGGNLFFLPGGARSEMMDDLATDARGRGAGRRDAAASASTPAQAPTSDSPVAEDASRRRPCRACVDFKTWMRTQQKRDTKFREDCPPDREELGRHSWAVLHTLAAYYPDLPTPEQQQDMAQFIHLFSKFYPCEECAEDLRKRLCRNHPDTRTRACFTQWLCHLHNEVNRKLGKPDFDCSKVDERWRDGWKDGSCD
EBNA-1 inh: blocks EBNA-1 binding to DNA; EBNA-1 DNA binding, fluorescence polarization; inhibition, % at 14.8 µM; 0.34% of 300,000 active; in the data active = inhibition above about 28%
ZTA DNA inh: ZTA (EBV) inhibition in EBNA-1 counter-screen. inhibition, % at 11 µM. ZTA-DNA binding, fluorescence polarization. 0.15% of 320,000 active. P03206; in the data active = inhibition above about 33%
Target sequence (P03206 whole entry, looked up): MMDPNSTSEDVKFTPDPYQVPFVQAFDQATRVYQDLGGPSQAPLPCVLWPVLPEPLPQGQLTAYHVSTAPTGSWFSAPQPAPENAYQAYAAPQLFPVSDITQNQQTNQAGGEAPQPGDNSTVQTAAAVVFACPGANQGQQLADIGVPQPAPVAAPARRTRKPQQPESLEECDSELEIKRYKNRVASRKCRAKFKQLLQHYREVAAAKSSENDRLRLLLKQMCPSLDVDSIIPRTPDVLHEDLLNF
HCV NS3 hel inh: inhibitors of Hepatitis C virus NS3 helicase. inhibition, % at 10.9 µM. NS3 helicase DNA unwinding, Cy5 molecular beacon fluorescence. AID 1800. 0.56% of 290,000 active;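 active = inhibition above the mean of all tested compounds plus 3 SD, set per campaign, cut at about 35% in these data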
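System: Hepatitis C virus NS3 helicase domain fragment enzyme | Reagent: Annealed dual-labelled DNA beacon duplex, ATP-started | Compound dosing: 10.9 µM single point, 0.8% DMSO | Incubation: 1 h reaction at 25 °C, ATP-initiated | Technique: Cy5 fluorescence | Evaluation: Percent inhibition from t60/t0 fluorescence ratio | Benchmarks: Low DMSO, high thioflavine S at 110 µM | Replication: Singlicate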
Numbers stand for hits. Most compounds without a hit are left out; they make up all but 5.2% or so of the library.

O=C(Nc1ccccc1)/C(=C/c1ccc(O)cc1)NC(=O)c1ccco1 was read as PfM18AAP inh inactive, HCV core dimer inactive, ALR H2O2 inh inactive, EBNA-1 inh inactive, ZTA DNA inh inactive and HCV NS3 hel inh inactive.
`O=S(=O)(c1ccc(Cl)c(NC(=S)N/N=C/c2ccc(O)cc2)c1)N1CCOCC1` gave PfM18AAP inh inactive, HCV core dimer inactive, ALR H2O2 inh 98.7, EBNA-1 inh inactive, ZTA DNA inh inactive and HCV NS3 hel inh inactive.
For Cc1ccc(C(=O)CSc2nnc(-c3ccncc3)n2C)cc1 the results were PfM18AAP inh inactive, HCV core dimer inactive, ALR H2O2 inh inactive, EBNA-1 inh inactive, ZTA DNA inh inactive and HCV NS3 hel inh inactive.
`COc1ccc(/C=C/c2cc(=O)c3cc(Cl)ccc3o2)cc1` gave PfM18AAP inh inactive, HCV core dimer inactive, ALR H2O2 inh 97.0, EBNA-1 inh inactive, ZTA DNA inh inactive and HCV NS3 hel inh inactive.
`CC1(NC(=O)CCc2nc3ccccc3c(=O)[nH]2)CCS(=O)(=O)C1` (stereo not given) gave PfM18AAP inh inactive, HCV core dimer inactive, ALR H2O2 inh inactive, EBNA-1 inh inactive, ZTA DNA inh inactive and HCV NS3 hel inh inactive.
For CC(=O)Nc1cc2c3c(c1)CCC(=O)N3CCC2 the results were PfM18AAP inh inactive, HCV core dimer inactive, ALR H2O2 inh inactive, EBNA-1 inh inactive, ZTA DNA inh inactive and HCV NS3 hel inh inactive.
Screening CC(C)CCOc1ccc(C(=O)NN2C(=O)NC3(CCCCC3)C2=O)cc1 returned HCV core dimer inactive, ALR H2O2 inh inactive, EBNA-1 inh inactive and ZTA DNA inh inactive.
Screening Cn1c(CSc2nc3ccccc3s2)nc2ccccc21 returned PfM18AAP inh inactive, HCV core dimer inactive, EBNA-1 inh inactive, ZTA DNA inh inactive and HCV NS3 hel inh inactive.
Screening Cc1ccc(NC(=O)CN2C(=O)S/C(=C\c3cc(C)n(C)c3C)C2=O)cc1 returned PfM18AAP inh inactive, HCV core dimer inactive, ALR H2O2 inh inactive, EBNA-1 inh inactive, ZTA DNA inh inactive and HCV NS3 hel inh inactive.
CCC1(CC)NC(=O)N(CC(=O)OC(C)C(=O)Nc2cc([N+](=O)[O-])ccc2OC)C1=O (stereo not given) was read as PfM18AAP inh inactive, HCV core dimer inactive, ALR H2O2 inh inactive, EBNA-1 inh inactive, ZTA DNA inh inactive and HCV NS3 hel inh inactive.
For COC(=O)c1ccc(NC(=O)CSc2nn3c(=O)c(C)nnc3s2)cc1 the results were PfM18AAP inh inactive, HCV core dimer inactive, ALR H2O2 inh 93, EBNA-1 inh inactive, ZTA DNA inh inactive and HCV NS3 hel inh inactive.
`CC1(C)Cc2c(C#N)c(N3CCN(C(=O)c4ccco4)CC3)nc(-c3ccco3)c2CS1` gave PfM18AAP inh inactive, HCV core dimer 72, ALR H2O2 inh inactive, EBNA-1 inh inactive, ZTA DNA inh inactive and HCV NS3 hel inh inactive.
Cc1cccc([N+](=O)[O-])c1NC(=O)CSc1nnc2ccccn12 was read as ALR H2O2 inh inactive and ZTA DNA inh inactive.
For CC1CCCN(c2ccc3nncn3n2)C1 (stereo not given) the results were PfM18AAP inh inactive, HCV core dimer inactive, ALR H2O2 inh inactive, EBNA-1 inh inactive, ZTA DNA inh inactive and HCV NS3 hel inh inactive.
O=c1[nH]c2cc3c(cc2cc1CN(Cc1ccccc1)Cc1nnnn1Cc1ccco1)OCCO3 was read as PfM18AAP inh 29.7 and HCV NS3 hel inh inactive.
`O=C(CCc1[nH]c2ccccc2c1Sc1ccccc1)NCCO` gave PfM18AAP inh inactive, HCV core dimer inactive, ALR H2O2 inh 99, EBNA-1 inh inactive, ZTA DNA inh inactive and HCV NS3 hel inh inactive.
O=C(CSC1=NS(=O)(=O)c2cc(F)ccc2N1)Nc1ccc(F)cc1 was read as HCV core dimer inactive, EBNA-1 inh inactive and ZTA DNA inh inactive.
For C(=N\N1CCOCC1)/c1cn(-c2ccccc2)nc1-c1ccccc1 the results were PfM18AAP inh inactive, HCV core dimer inactive, ALR H2O2 inh inactive, EBNA-1 inh inactive, ZTA DNA inh inactive and HCV NS3 hel inh inactive.
CCN(CC)CCCNC(=O)c1ccc2c3n(nc2c1)-c1ccc(Cl)cc1CO3 was read as HCV core dimer inactive, ALR H2O2 inh 99, EBNA-1 inh inactive and ZTA DNA inh inactive.
Cc1oc(-c2ccccc2F)nc1CS(=O)CC(=O)NC1CCCC1 (stereo not given) was read as PfM18AAP inh inactive, HCV core dimer inactive, ALR H2O2 inh 99, EBNA-1 inh inactive, ZTA DNA inh inactive and HCV NS3 hel inh inactive.
For O=C(Nc1cccc(-c2nn[nH]n2)c1)c1cccs1 the results were PfM18AAP inh inactive, HCV core dimer inactive, ALR H2O2 inh inactive, EBNA-1 inh inactive, ZTA DNA inh inactive and HCV NS3 hel inh inactive.
COc1ccc(CNC(=O)CS(=O)(=O)Cc2nc(-c3cccc(OC)c3)oc2C)cc1 was read as PfM18AAP inh inactive, HCV core dimer inactive, ALR H2O2 inh 91, EBNA-1 inh inactive, ZTA DNA inh inactive and HCV NS3 hel inh inactive.
CC[n+]1c(/C=C(\C)Nc2ccccc2)sc2ccccc21 was read as PfM18AAP inh inactive, HCV core dimer inactive, ALR H2O2 inh 89, EBNA-1 inh inactive, ZTA DNA inh inactive and HCV NS3 hel inh inactive.
COc1ccc(O)c(-c2cc(-c3ccccc3[N+](=O)[O-])[nH]n2)c1 was read as PfM18AAP inh inactive, HCV core dimer inactive, ALR H2O2 inh 99, EBNA-1 inh inactive, ZTA DNA inh inactive and HCV NS3 hel inh inactive.
For Cn1cc(-c2ccccc2C(=O)O)c(=O)c2cc(Cl)ccc21 the results were PfM18AAP inh inactive, HCV core dimer inactive, EBNA-1 inh inactive, ZTA DNA inh inactive and HCV NS3 hel inh inactive.
Screening COc1ccc(-c2nc(CS(=O)CC(=O)NC3CCCC3)c(C)o2)cc1 (stereo not given) returned PfM18AAP inh inactive, HCV core dimer inactive, ALR H2O2 inh 98, EBNA-1 inh inactive, ZTA DNA inh inactive and HCV NS3 hel inh inactive.
For O=c1[nH]c2cc3c(cc2cc1CN(Cc1cccs1)Cc1nnnn1Cc1ccco1)OCCO3 the results were PfM18AAP inh 30.7, HCV core dimer inactive, EBNA-1 inh inactive, ZTA DNA inh inactive and HCV NS3 hel inh inactive.
Screening COc1ccccc1/C=C/C(=O)NCC(=O)N/N=C/c1ccc2c(c1)OCO2 returned PfM18AAP inh inactive, HCV core dimer inactive, ALR H2O2 inh 88, EBNA-1 inh inactive, ZTA DNA inh inactive and HCV NS3 hel inh inactive.
For CCN(CC(=O)Nc1ccc(OC)cc1)C(=O)c1ccc2[nH]c3c(c2c1)CC(C)CC3 (stereo not given) the results were ZTA DNA inh inactive.
Screening COc1ccc(C(C)=O)cc1CSCCC(=O)O returned PfM18AAP inh inactive, HCV core dimer inactive, ALR H2O2 inh 98, EBNA-1 inh inactive, ZTA DNA inh inactive and HCV NS3 hel inh inactive.
For C(=C\c1ccccc1)/C=N/Nc1nc2ccccc2s1 the results were PfM18AAP inh inactive, HCV core dimer inactive, EBNA-1 inh inactive, ZTA DNA inh inactive and HCV NS3 hel inh inactive.
